ChEMBL document CHEMBL1133895, “1,4-Disubstituted imidazoles are potential antibacterial agents functioning as inhibitors of enoyl acyl carrier protein reductase (FabI)” (Bioorg Med Chem Lett, 2001)
Converted amounts (≈) assume the structure as drawn.

Key:
[1] = molecular target: T1, Enoyl-[acyl-carrier-protein] reductase [NADPH] FabI (Staphylococcus aureus, UniProt Q6GI75); assay: Evaluated for inhibition of enoyl acyl carrier protein reductase (FabI) in Staphylococcus aureus.
T1 sequence (Q6GI75 whole entry): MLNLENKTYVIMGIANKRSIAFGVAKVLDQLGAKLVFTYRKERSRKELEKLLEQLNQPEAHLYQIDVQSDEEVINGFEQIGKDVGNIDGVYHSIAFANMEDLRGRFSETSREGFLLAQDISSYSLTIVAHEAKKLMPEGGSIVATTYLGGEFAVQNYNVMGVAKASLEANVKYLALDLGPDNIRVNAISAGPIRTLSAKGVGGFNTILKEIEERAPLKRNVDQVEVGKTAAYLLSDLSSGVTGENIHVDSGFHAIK

[2] = molecular target: T2, Enoyl-[acyl-carrier-protein] reductase [NADH] FabI (Escherichia coli K-12, UniProt P0AEK4); assay: Evaluated for inhibition of enoyl acyl carrier protein reductase (FabI) in Escherichia coli.
T2 sequence (P0AEK4 whole entry): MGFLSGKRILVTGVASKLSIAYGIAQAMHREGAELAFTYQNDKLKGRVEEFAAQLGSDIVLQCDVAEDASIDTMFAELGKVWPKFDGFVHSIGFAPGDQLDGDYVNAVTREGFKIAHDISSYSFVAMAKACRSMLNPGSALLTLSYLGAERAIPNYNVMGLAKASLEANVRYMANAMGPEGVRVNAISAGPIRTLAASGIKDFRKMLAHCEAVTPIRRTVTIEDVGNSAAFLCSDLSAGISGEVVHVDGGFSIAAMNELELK

Staphylococcus aureus = assay: Antibacterial activity against Staphylococcus aureus Oxford.; type: functional
Moraxella catarrhalis = assay: Antibacterial activity against Moraxella catarrhalis 1502; type: functional
[3] = molecular target: T1, Enoyl-[acyl-carrier-protein] reductase [NADPH] FabI; assay: Evaluated for inhibition of enoyl acyl carrier protein reductase (FabI) of Staphylococcus aureus in the presence of NADH using crotonoyl CoA as substrate
[4] = molecular target: T2, Enoyl-[acyl-carrier-protein] reductase [NADH] FabI; assay: Evaluated for inhibition of enoyl acyl carrier protein reductase (FabI) of Escherichia coli in the presence of NADH using crotonoyl CoA as substrate
Outline: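 Cloned, overexpressed, purified E. coli FabI (usually 60 nM) in 100 mM NaADA pH 6.5, 4% glycerol, 0.25 mM crotonoyl CoA, 50 µM NADH; inhibitor typically 0.01-10 µM. NADH consumption followed at 340 nm, 20 min, 30 °C; initial velocities from tangent at t = 0 of exponential fit; IC50 from 4-parameter fit, mean ± SD of duplicates.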

| SMILES | IC50 [1] | IC50 [2] | MIC (Staphylococcus aureus) | MIC (Moraxella catarrhalis) | IC50 [3] | IC50 [4] |
| --- | --- | --- | --- | --- | --- | --- |
| Cc1ccc(Cn2cnc(-c3cccc(Cl)c3Cl)c2)cc1 | > 10 µM |  |  |  |  |  |
| c1ccc(-c2ccc(Cn3cnc(-c4ccsc4)c3)cc2)cc1 | 7.66 µM | 1.18 µM |  |  |  |  |
| COc1ccc(-c2cn(Cc3ccccc3)cn2)cc1 | 1.13 µM | 5.28 µM | 64 mg/L (≈ 242 µM) | 64 mg/L (≈ 242 µM) |  |  |
| Cc1ccc(Cc2coc(-c3ccsc3)n2)cc1 | > 100 µM | > 100 µM |  |  |  |  |
| c1ccc(C[C@@H]2COC(c3ccsc3)=N2)cc1 | > 100 µM | > 100 µM |  |  |  |  |
| O=C(O)c1cccc(Cn2cnc(-c3ccsc3)c2)c1 | > 100 µM | > 100 µM |  |  |  |  |
| Nc1ccc(Cn2cnc(-c3ccsc3)c2)cc1 | 2.03 µM | 5.14 µM | > 64 mg/L | > 64 mg/L |  |  |
| c1ccc(C[C@H]2COC(c3ccsc3)=N2)cc1 | > 100 µM | > 100 µM |  |  |  |  |
| Cc1ccc(Cn2cnc(-c3ccsc3)c2)cc1 | 0.25 µM | 6.44 µM | 8 mg/L (≈ 31.5 µM) | 32 mg/L (≈ 126 µM) |  |  |
| FC(F)(F)c1ccc(-c2cn(Cc3ccccc3)cn2)cc1 | > 100 µM |  |  |  |  |  |
| Cc1cccc(Cn2cnc(-c3ccsc3)c2)c1 | 4.24 µM | 12.2 µM | > 64 mg/L | 32 mg/L (≈ 126 µM) |  |  |
| COc1ccc(Cn2cnc(-c3ccsc3)c2)cc1 | 1.9 µM | 9.4 µM | 16 mg/L (≈ 59.2 µM) | 64 mg/L (≈ 237 µM) |  |  |
| Cc1ccc(Cn2cnc(-c3cccs3)c2)cc1 |  |  | 128 mg/L (≈ 503 µM) |  | 1.24 µM | 13.7 µM |
| Oc1cc(Cl)ccc1Oc1ccc(Cl)cc1Cl [TRICLOSAN] |  |  | 0.03 mg/L (≈ 0.104 µM) | 0.06 mg/L (≈ 0.207 µM) |  |  |

The remaining lines, values ahead:

| IC50 [1] | IC50 [2] | MIC (Staphylococcus aureus) | MIC (Moraxella catarrhalis) | IC50 [3] | IC50 [4] | SMILES |
| --- | --- | --- | --- | --- | --- | --- |
| 66.2 µM | > 100 µM |  |  |  |  | COc1ccc(-c2c[nH]c(Cc3ccc(C)cc3)n2)cc1 |
| 4.07 µM | 28.3 µM |  |  |  |  | COc1ccc(-c2cn(Cc3ccc(C(F)(F)F)cc3)cn2)cc1 |
| 50.7 µM | > 100 µM |  |  |  |  | Cc1ccc(Cc2nc(-c3ccsc3)no2)cc1 |
| 36.5 µM | 65.4 µM |  |  |  |  | Cc1ccccc1Cn1cnc(-c2ccsc2)c1 |
| > 100 µM |  |  |  |  |  | Cn1cnc(-c2ccsc2)c1 |
| 14.7 µM | 26.9 µM |  |  |  |  | O=[N+]([O-])c1cccc(Cn2cnc(-c3ccsc3)c2)c1 |
| 51 µM | > 100 µM |  |  |  |  | Cc1ccc(Cc2noc(-c3ccsc3)n2)cc1 |
| 0.36 µM | 3.92 µM | 8 mg/L (≈ 28.7 µM) | 32 mg/L (≈ 115 µM) |  |  | COc1ccc(-c2cn(Cc3ccc(C)cc3)cn2)cc1 |
